Source: BindingDB's records for doi:10.1021/jm030311v (Southern Research Institute, 2004)

Columns and labels:
[1] = Apparent antagonist activity determined by measuring the ability to inhibit stimulation of [35S]GTP-gamma-S, binding to opioid receptor delta 1 in guinea pig caudate membranes
[2] = Inhibitory concentration required for 50% inhibition of antagonism towards opioid receptor delta 1 in [35S]GTP-gamma-S, binding assay in guinea pig caudate
[3] = target: Kappa-type opioid receptor (Cavia porcellus, UniProt P41144); assay: Apparent binding affinity of compound was determined by antagonism towards Opioid receptor kappa 1 in [35S]GTP-gamma-S, binding assay in guinea pig caudate
Sequence of Kappa-type opioid receptor (P41144 whole entry): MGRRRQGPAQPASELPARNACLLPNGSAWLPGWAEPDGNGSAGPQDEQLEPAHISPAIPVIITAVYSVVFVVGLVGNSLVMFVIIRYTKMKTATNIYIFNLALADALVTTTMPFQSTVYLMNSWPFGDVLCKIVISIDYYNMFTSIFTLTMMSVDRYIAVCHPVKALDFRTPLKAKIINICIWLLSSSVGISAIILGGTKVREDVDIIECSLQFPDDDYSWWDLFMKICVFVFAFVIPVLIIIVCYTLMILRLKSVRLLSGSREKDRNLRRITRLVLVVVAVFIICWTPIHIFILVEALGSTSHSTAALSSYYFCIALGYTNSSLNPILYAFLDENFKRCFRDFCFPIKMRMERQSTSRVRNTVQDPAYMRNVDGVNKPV

Mu-type opioid receptor [4] = target: T1, Mu-type opioid receptor (Cavia porcellus, UniProt P97266); assay: Apparent binding affinity of compound was determined by antagonism towards Opioid receptor mu 1 in [35S]GTP-gamma-S, binding assay in guinea pig caudate
T1 sequence (P97266 whole entry): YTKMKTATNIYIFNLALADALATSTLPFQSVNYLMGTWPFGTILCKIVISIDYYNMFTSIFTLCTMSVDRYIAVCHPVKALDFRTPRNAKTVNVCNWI

Mu-type opioid receptor [5] = target: T1, Mu-type opioid receptor; assay: Agonistic activity towards Opioid receptor mu 1 was determined in [35S]GTP-gamma-S, binding assay in guinea pig caudate
Procedure, shortened: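 Guinea pig caudate membranes (10-20 µg protein) incubated 3 h at 22 °C in Tris-HCl pH 7.4 containing 100 mM NaCl, 10 mM MgCl2, 1 mM EDTA, 100 µM GDP and 0.05-0.1 nM [35S]GTP-γ-S, then filtered and counted. Nonspecific binding defined with 10 µM GTP-γ-S. Site isolation used CTAP, nor-BNI, NTI or TIPP. […] Three experiments pooled; logistic fit.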

`Oc1ccc2c3c1OC1c4ncc(-c5ccc(Cl)cc5)cc4C[C@@]4(O)[C@@H](C2)N(CC2CC2)CC[C@]314` (stereo partly drawn) [5'-(Chlorophenyl)-17-(cyclopropylmethyl) -6,7-didehydro-3,14-dihydroxy-4,5alpha-epoxypyrido-[2',3':6,7]morphinan] gave a Ki [1] of 0.18 nM.
With `CN1CC[C@]23c4c5ccc(O)c4O[C@H]2c2ncc(-c4ccc(Cl)cc4Cl)cc2C[C@H]3C1C5` [6-(2,4-dichlorophenyl)-19-methyl-(2R,10R)-11-oxa-8,19-diazahexacyclo[10.9.1.01,10.02,18.04,9.016,22]docosa-4(9),5,7,12,14,16(22)-hexaen-13-ol] the Ki [1] was 1.1 nM.
`CN1CC[C@]23c4c5ccc(O)c4O[C@H]2c2ncc(-c4ccc(Cl)c(Cl)c4)cc2C[C@H]3C1C5` [6-(3,4-dichlorophenyl)-19-methyl-(2R,10R)-11-oxa-8,19-diazahexacyclo[10.9.1.01,10.02,18.04,9.016,22]docosa-4(9),5,7,12,14,16(22)-hexaen-13-ol] showed an IC50 [2] of 74 nM.
`CN1CC[C@]23c4c5ccc(O)c4O[C@H]2c2ncc(-c4ccc(Br)cc4)cc2C[C@H]3C1C5` [6-(4-bromophenyl)-19-methyl-(2R,10R)-11-oxa-8,19-diazahexacyclo[10.9.1.01,10.02,18.04,9.016,22]docosa-4(9),5,7,12,14,16(22)-hexaen-13-ol] showed an IC50 [2] of 55 nM.
For `Oc1ccc2c3c1O[C@H]1c4ncc(-c5ccc(Cl)cc5)cc4C[C@H]4C(C2)N(CC2CC2)CC[C@]314` [6-(4-chlorophenyl)-19-cyclopropylmethyl-(2R,10R)-11-oxa-8,19-diazahexacyclo[10.9.1.01,10.02,18.04,9.016,22]docosa-4(9),5,7,12,14,16(22)-hexaen-13-ol], the Ki [1] was 1.6 nM.
With `CN1CC[C@]23c4c5ccc(O)c4O[C@H]2c2ncc(-c4ccc(Cl)cc4)cc2C[C@H]3C1C5` [6-(4-chlorophenyl)-19-methyl-(2R,10R)-11-oxa-8,19-diazahexacyclo[10.9.1.01,10.02,18.04,9.016,22]docosa-4(9),5,7,12,14,16(22)-hexaen-13-ol] the Ki [1] was 11 nM.
For `CN1CC[C@]23c4c5ccc(O)c4O[C@H]2c2ncc(-c4ccc(Cl)cc4)cc2C[C@@]3(O)C1C5` [6-(4-chlorophenyl)-19-methyl-(2S,10R)-11-oxa-8,19-diazahexacyclo[10.9.1.01,10.02,18.04,9.016,22]docosa-4(9),5,7,12,14,16(22)-hexaene-2,13-diol], the Ki [3] was 767 nM and the Ki (Mu-type opioid receptor [4]) was > 1000 nM.
Molecule `CN1CC[C@]23c4c5ccc(O)c4O[C@H]2c2ncc(-c4ccccc4)cc2C[C@@]3(O)C1C5` [19-methyl-6-phenyl-(2S,10R)-11-oxa-8,19-diazahexacyclo[10.9.1.01,10.02,18.04,9.016,22]docosa-4(9),5,7,12,14,16(22)-hexaene-2,13-diol] has an IC50 [2] of 920 nM.
`CN1CC[C@]23c4c5ccc(O)c4O[C@H]2c2ncccc2C[C@H]3C1C5` [19-methyl-(2R,10R)-11-oxa-8,19-diazahexacyclo[10.9.1.01,10.02,18.04,9.016,22]docosa-4(9),5,7,12,14,16(22)-hexaen-13-ol] showed a Ki [1] of 595 nM.
`C[C@@H](NC(=O)[C@@H](N)Cc1ccc(O)cc1)C(=O)NCC(=O)N(C)[C@@H](Cc1ccccc1)C(=O)NCCO` [[tyrosyl-3,5-3H(N)]-D-Ala2-Mephe4-glyol5-enkephalin] gave an EC50 (Mu-type opioid receptor [5]) of 414 nM.
